The values below come from ChEMBL document CHEMBL1124502, “Novel indolecarboxamidotetrazoles as potential antiallergy agents” (J Med Chem, 1989).

Assay [1] addresses T1, High affinity immunoglobulin epsilon receptor subunit alpha (Homo sapiens) (UniProt P12319).
T1 sequence (whole entry): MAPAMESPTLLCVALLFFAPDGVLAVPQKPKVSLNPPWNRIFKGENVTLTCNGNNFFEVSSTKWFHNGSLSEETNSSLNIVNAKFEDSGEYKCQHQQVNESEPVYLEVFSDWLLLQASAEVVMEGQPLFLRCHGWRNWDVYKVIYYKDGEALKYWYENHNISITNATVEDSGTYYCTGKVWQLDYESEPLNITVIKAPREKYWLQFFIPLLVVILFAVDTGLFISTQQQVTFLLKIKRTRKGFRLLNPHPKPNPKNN
Nature of the assay: (§1) Inhibition of anti-IgE antibody-stimulated histamine release in human basophills at 33 uM. Type of assay: functional. The essentials: (§2)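 Human leukocytes isolated after red-cell sedimentation, washed, suspended in buffer; preincubated with compound then challenged with anti-IgE. Released histamine measured by automated fluorometric assay; percent inhibition versus undrugged anti-IgE-challenged controls.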

For assay [2], the target named is T1, High affinity immunoglobulin epsilon receptor subunit alpha (Homo sapiens). Briefly: (§3) Inhibition of anti-IgE antibody-stimulated histamine release in human basophills at 10 uM. It counts as functional. The essentials:
as §2

The species named for assay [3] is Homo sapiens. The description is as §1. Type of assay: functional, organism-based. The essentials: as §2
The species entered for assay [4] is Cavia porcellus. Nature of the assay: Inhibition of ovalbumin-stimulated histamine release in guinea pig lung. It counts as functional, organism-based.
For assay [5], the species on record is Homo sapiens. Nature of the assay: Inhibition of anti-IgE antibody-stimulated histamine release in human basophills at 33 uM; c = sample fluorescence interferes with the histamine assay. It counts as functional. The essentials:
as §2

The species entered for assay [6] is Homo sapiens. The assay is described as §3. Type of assay: functional. The essentials:
as §2

For assay [7], the species on record is Cavia porcellus. Nature of the assay: Inhibition of ovalbumin-stimulated histamine release in guinea pig lung, at 75 uM compound concentration; […]. It counts as functional.
Assay [8] is filed under the species Homo sapiens. Briefly: Inhibition of anti-IgE antibody stimulated histamine release in human lung, at 75 uM compound concentration; […]. Type of assay: functional.
The species entered for assay [9] is Homo sapiens. Nature of the assay: Inhibition of anti-IgE antibody stimulated histamine release in human lung. Type of assay: functional, organism-based. In short, it runs like this: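 Grossly normal human lung from lobectomy, dissected, chopped into 25–75-mg fragments, washed, held overnight in Tyrode's buffer at room temperature, rewashed. About 400 mg tissue at 37 °C in Tyrode's for 10 min, drug or vehicle added, 10 min later anti-IgE (final 3:1000), 30 min further incubation, supernatant sampled for histamine.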

The species named for assay [10] is Cavia porcellus. Nature of the assay: Inhibition of ovalbumin stimulated histamine release in guinea pig lung.
Assay [11] is filed under the species Homo sapiens. Nature of the assay: Inhibition of anti-IgE antibody stimulated histamine release in human basophils. Type of assay: functional. The essentials:
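Human leukocytes obtained after red-cell sedimentation, washed and suspended in buffer, preincubated with drug, then challenged with anti-IgE. Histamine quantified by automated fluorometric assay; percent inhibition vs nondrug anti-IgE-challenged controls. IC50 from threefold concentrations 1–100 μM.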

For orientation: inhibition means the change of the read-out against control, counted positive when it falls. Read a high inhibition as a strong effect. For `COc1ccc2c(c1)c(SC(C)C)c(C(=O)Nc1nn[nH]n1)n2-c1ccccc1`, the inhibition in assay [1] came to 50%; in assay [2] it was 13%.

A word on the IC50: it is the concentration at which inhibition is half-maximal. As for `COc1ccc2c(c1)c1oc(C(=O)Nc3nnn[nH]3)c(OC)c1n2-c1ccccc1.NC(N)=NCCC[C@H](N)C(=O)O`, the values for the IC50 in [3] and in [4] were 8.5 µM and 13.4 µM, respectively.

On to `CCCCCCCCCOc1c(C(=O)Nc2nn[nH]n2)n(-c2ccccc2)c2ccc(OC)cc12`, for which the inhibition result in assay [5] is “Sample fluorescence interferes with histamine assay”.

With `COc1ccc2c(c1)c(C(C)C)c(C(=O)Nc1nn[nH]n1)n2-c1ccccc1`, the inhibition in [1] was under 25%.

`COc1ccc2c(c1)c(OC)c(C(=O)Nc1nn[nH]n1)n2-c1ccccc1`: the figures for the inhibition in assay [1] and in assay [2] were 74% and 46%, respectively.

In the case of `COc1ccc2c(c1)c(OCc1ccccc1)c(C(=O)Nc1nn[nH]n1)n2-c1ccccc1`, the inhibition in assay [1] was 84%; in assay [2], 43%.

By Inhibition is commonly meant the percentage by which the read-out fell short of the control. Low values mean a weak effect, high ones a strong effect. On to `CCOc1c(C(=O)Nc2nn[nH]n2)n(-c2ccccc2)c2ccc(OC)cc12`, for which the Inhibition in assay [6] was found to be 55%. Moreover, the inhibition in [1] is 73%.

In the case of `COc1cccc2c1c(OC(C)C)c(C(=O)Nc1nn[nH]n1)n2-c1ccccc1`, the inhibition in assay [1] was under 25%.

`COc1ccc(-n2c(C(=O)Nc3nn[nH]n3)c(OC(C)C)c3cc(OC)ccc32)cc1`: the inhibition was 49% in assay [1] and 16% in assay [2].

In assay [1], `COc1ccc2c(c1)c(S(C)(=O)=O)c(C(=O)Nc1nn[nH]n1)n2-c1ccccc1` came in with an inhibition of under 25%.

Regarding `COc1ccc2c(c1)c(Oc1ccc([N+](=O)[O-])cc1)c(C(=O)Nc1nn[nH]n1)n2-c1ccccc1`, the inhibition in assay [1] is under 25%.

For `CCOc1c(C(=O)Nc2nn[nH]n2)n(Cc2ccccc2)c2ccc(OC)cc12`, the inhibition in [1] stood at 55%; in assay [2], 26%.

In turn, `Cc1ccc2c(c1)c(OC(C)C)c(C(=O)Nc1nn[nH]n1)n2-c1ccccc1` returned an inhibition in assay [1] of under 25%.

With `COc1ccc(-n2c(C(=O)Nc3nn[nH]n3)c(OC(C)C)c3ccccc32)cc1`, the inhibition in [1] was under 25%.

`COc1ccc2c(c1)cc(C(=O)Nc1nn[nH]n1)n2-c1ccccc1` came in with an inhibition in [1] of under 25%.

Take `CCCc1c2oc(C(=O)O)cc(=O)c2cc2c(=O)cc(C(=O)O)n(CC)c12` [NEDOCROMIL]: the Inhibition result in assay [7] and in assay [8] was “<=25%” each time. The inhibition in [1] is under 25%.

Take `COc1ccc2c(OC(C)C)c(C(=O)Nc3nn[nH]n3)n(-c3ccccc3)c2c1`: the inhibition in assay [1] came out at 50%; in assay [2], 24%.

For the compound `O=C(Nc1nn[nH]n1)c1c(OCc2ccccc2)c2ccccc2n1-c1ccccc1`, in assay [1], the inhibition was under 25%.

Turning to `O=C([O-])c1cc(=O)c2c(OCC(O)COc3cccc4oc(C(=O)[O-])cc(=O)c34)cccc2o1.[Na+].[Na+]` [CROMOLYN SODIUM], the Inhibition entry in assay [7] and in assay [8] was “<=25%” each time. In assay [1], this compound came in with an inhibition of under 25%.

In [1], `CC(C)Oc1c(C(=O)Nc2nn[nH]n2)n(-c2ccccc2)c2ccccc12` showed an inhibition of under 25%.

`COc1ccc2c(c1)c(OC(C)C)c(C(=O)Nc1nn[nH]n1)n2Cc1ccccc1`: the results for the inhibition in assay [1] and in [2] were 69% and 61%, respectively.

For `COc1ccc2[nH]c(C(=O)Nc3nn[nH]n3)c(OC(C)C)c2c1`, the inhibition in [1] was 62%; in [2], 17%.

Regarding `COc1ccc2c(c1)c(OC(C)C)c(C(=O)Nc1nn[nH]n1)n2-c1ccccc1`, the half-maximal inhibitory concentration (IC50) was 16.6 µM in assay [9], 26.7 µM in [10] and 15 µM in [11]. Further, the results for the inhibition in assay [1] and in [2] were 82% and 46%, respectively.

As to `CC(C)Oc1c(C(=O)Nc2nn[nH]n2)n(-c2ccccc2)c2cc(Cl)c(Cl)cc12`, the inhibition was 84% in assay [1] and 40% in assay [2].

For `CC(C)Oc1c(C(=O)Nc2nn[nH]n2)n(-c2ccccc2)c2ccc(O)cc12`, the inhibition in assay [1] is under 25%.

For the compound `COc1ccc2c(c1)c(OC(C)C)c(C(=O)Nc1nn[nH]n1)n2C`, the inhibition is 45% in assay [1] and 18% in [2].

For `CC(C)Oc1c(C(=O)Nc2nn[nH]n2)n(-c2ccccc2)c2ccc(OCc3ccccc3)cc12`, the inhibition in assay [1] is 66%; in assay [2], 65%.

As for `CC(C)Oc1c(C(=O)Nc2nn[nH]n2)n(-c2ccccc2)c2ccc(Cl)cc12`, the figures for the inhibition in [1] and in assay [2] were 72% and 18%, respectively.

In assay [1], `COc1ccc2c(c1)c(O)c(C(=O)Nc1nn[nH]n1)n2-c1ccccc1` showed an inhibition of under 25%.

For `CC(C)Oc1c(C(=O)Nc2nn[nH]n2)n(-c2ccccc2)c2ccc(Br)cc12`, the inhibition was determined as 33% in [1] and 7% in [2].

For the compound `CCOc1c(C(=O)Nc2nn[nH]n2)[nH]c2ccc(OC)cc12`, the inhibition stood at 46% in assay [1] and 7% in assay [2].

Take `COc1ccc2c(c1)c(Sc1ccccc1)c(C(=O)Nc1nn[nH]n1)n2-c1ccccc1`: the results for the inhibition in [1] and in [2] were 82% and 30%, respectively.

`COc1ccc2c(c1)c(OC(C)C)c(-c1nn[nH]n1)n2-c1ccccc1`: the values for the inhibition in [1] and in assay [2] were 37% and 25%, respectively.

As for `COc1ccc2c(c1)c(SC)c(C(=O)Nc1nn[nH]n1)n2-c1ccccc1`, the results for the inhibition in [1] and in assay [2] were 66% and 20%, respectively.
